In ChEMBL document CHEMBL3414553, “Novel imidazo[2,1-b]-1,3,4-thiadiazoles as promising antifungal agents against clinical isolate of Cryptococcus neoformans” (2015) one finds MIC and GI50 data, which are given here for 14 molecules.

≈ marks a conversion by molar mass, not a printed value. Bounds are passed on as bounds.

Assay type in all cases: functional
The subject of experiment [1] is Mycobacterium tuberculosis. The experiment in a line: Antimicrobial activity against Mycobacterium tuberculosis H37Rv. The procedure, abridged:
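M. tuberculosis H37Rv grown 5 d in 7H9-Tw-OADC with 10-point two-fold serial dilutions from DMSO (final DMSO 2%). Top concentration 200 µM, or 50-fold below the stock for poorly soluble compounds. Controls: medium/DMSO background, 100 µM rifampicin for zero growth, DMSO for maximum growth, plus a rifampicin dose-response. Growth read by OD590 and fluorescence (Ex 560/Em 590).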

Experiment [2] deals with Candida albicans. As to the kind of experiment: Antifungal activity against Candida albicans clinical isolate after 24 hrs by two-fold broth microdilution method. The procedure, abridged:
(§1)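 Strains subcultured one day before testing; colonies suspended in sterile water and adjusted to 0.5 McFarland (1.5 × 10^8 cfu/ml). Two-fold dilutions in MHB (medium pH 7.4 ± 0.1), final 200 to 0.39 µg/ml. Incubated 37 ± 1 °C for 24 h, then resazurin (0.4 mg/ml) added for a further 5 h. MIC read by colour: blue = no growth, pink = growth.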
In general terms: Broth dilution looks for growth in wells or tubes with falling amounts of substance.

Experiment [3] concerns Pseudomonas aeruginosa. The experiment in a line: Antibacterial activity against Pseudomonas aeruginosa ATCC 27853 after 24 hrs by two-fold broth microdilution method. The conditions noted are these: ATCC 27853, 24 h. The method in brief: as §1
The subject of experiment [4] is Staphylococcus aureus. As to the kind of experiment: Antibacterial activity against Staphylococcus aureus ATCC 25923 after 24 hrs by two-fold broth microdilution method. The conditions noted are these: ATCC 25923, 24 h. The method in brief:
as §1

Experiment [5] concerns Candida albicans. The experiment in a line: Antifungal activity against Candida albicans ATCC 90028 after 24 hrs by two-fold broth microdilution method. The conditions noted are these: ATCC 90028, 24 h. The procedure, abridged:
as §1

Experiment [6] concerns Cryptococcus neoformans. As to the kind of experiment: Antifungal activity against […] clinical isolate after 24 hrs by two-fold broth microdilution method. The procedure, abridged:
as §1

For experiment [7], the system named is Aspergillus niger. The experiment in a line: Antifungal activity against Aspergillus niger ATCC 16404 after 24 hrs by two-fold broth microdilution method. The settings on record: ATCC 16404, 24 h. The method in brief:
as §1

The test system of experiment [8] is Bacillus subtilis. As to the kind of experiment: Antibacterial activity against Bacillus subtilis ATCC 6051 after 24 hrs by two-fold broth microdilution method. The settings on record: ATCC 6051, 24 h. The procedure, abridged: as §1
The subject of experiment [9] is Escherichia coli. As to the kind of experiment: Antibacterial activity against Escherichia coli ATCC 35218 after 24 hrs by two-fold broth microdilution method. The settings on record: ATCC 35218, 24 h. The method in brief: as §1
Experiment [10] has as its system Cryptococcus neoformans. As to the kind of experiment: Antifungal activity against […] ATCC 66031 after 24 hrs by two-fold broth microdilution method. The conditions noted are these: ATCC 66031, 24 h. The procedure, abridged: as §1
In experiment [11] the test system is MCF7. The experiment in a line: Cytotoxicity against human MCF7 cells.
The subject of experiment [12] is MDA-MB-231. As to the kind of experiment: Cytotoxicity against human MDA-MB-231 cells.
Experiment [13] has as its system MDA-MB-468. As to the kind of experiment: Cytotoxicity against human MDA-MB-468 cells.
Experiment [14] can be described thus: Cytotoxicity against human HL60 cells. The conditions noted are these: HL-60.
Experiment [15] is described as follows: Cytotoxicity against human OVCAR3 cells. The conditions noted are these: OVCAR-3.
The subject of experiment [16] is Candida tropicalis. The experiment in a line: Antimicrobial activity against Candida tropicalis.
The subject of experiment [17] is Cryptococcus neoformans. As to the kind of experiment: Antimicrobial activity against […].
For experiment [18], the system named is Candida albicans. As to the kind of experiment: Antimicrobial activity against Candida albicans.

In [1], `O=C(NN=C1CCCCC1)c1ccncc1` registered an MIC of 30 µg/mL (≈ 138 µM).
As to `O=C(/C=C/c1c(-c2ccc(Br)cc2)nc2sc(-c3ccccc3Cl)nn12)c1ccccc1`, the MIC in [2] was more than 200 µg/mL; in [3] it was more than 200 µg/mL; in experiment [4] it was more than 200 µg/mL; in experiment [5], more than 200 µg/mL; in experiment [6] it was 12.5 µg/mL (≈ 24 µM); in experiment [7], more than 200 µg/mL. The minimum inhibitory concentration (MIC) was more than 200 µg/mL in [8], 100 µg/mL (≈ 192 µM) in experiment [9] and 12.5 µg/mL (≈ 24 µM) in experiment [10].
Turning to `O=C(/C=C/c1c(-c2ccc(Br)cc2)nc2sc(-c3ccc(Cl)cc3)nn12)c1cccs1`, the MIC is more than 200 µg/mL in [2]; more than 200 µg/mL in [3]; more than 200 µg/mL in experiment [4]; 25 µg/mL (≈ 47.5 µM) in [5]; 12.5 µg/mL (≈ 23.7 µM) in experiment [6]; more than 200 µg/mL in [7]. For the same molecule, the MIC in [8] was more than 200 µg/mL; in [9], more than 200 µg/mL; in [10], 12.5 µg/mL (≈ 23.7 µM).
As to `Cc1ccc(C(=O)/C=C/c2c(-c3ccc(Br)cc3)nc3sc(-c4ccc(Cl)cc4)nn23)cc1`, the MIC in experiment [2] is more than 200 µg/mL; in experiment [3] it was more than 200 µg/mL; in experiment [4] it was more than 200 µg/mL; in experiment [5] it was 50 µg/mL (≈ 93.5 µM); in experiment [6], 6.25 µg/mL (≈ 11.7 µM); in [7], more than 200 µg/mL. The values for the MIC in experiment [8], in [9] and in experiment [10] were more than 200 µg/mL, more than 200 µg/mL and 3.12 µg/mL (≈ 5.84 µM), respectively.
Regarding `COc1ccc(C(=O)/C=C2\C(=O)Nc3ccc(Cl)cc32)cc1OC`, the values for the GI50 in [11], in experiment [12] and in [13] were 3.95 µM, 8.54 µM and 4.76 µM, respectively.
As to `O=C(/C=C/c1c(-c2ccc(Br)cc2)nc2sc(-c3ccccc3)nn12)c1ccccc1`, the MIC was more than 200 µg/mL in experiment [2]; more than 200 µg/mL in experiment [3]; more than 200 µg/mL in [4]; more than 200 µg/mL in experiment [5]; 200 µg/mL (≈ 411 µM) in [6]; more than 200 µg/mL in [7]. Moreover, the MIC is more than 200 µg/mL in experiment [8], more than 200 µg/mL in experiment [9] and 25 µg/mL (≈ 51.4 µM) in [10].
In the case of `COc1ccc(-c2nn3c(/C=C/C(=O)c4ccc(C)cc4)c(-c4ccc(Br)cc4)nc3s2)cc1`, the MIC was more than 200 µg/mL in [2]; more than 200 µg/mL in experiment [3]; more than 200 µg/mL in experiment [4]; 200 µg/mL (≈ 377 µM) in experiment [5]; 3.12 µg/mL (≈ 5.89 µM) in [6]; more than 200 µg/mL in [7]. In addition, the MIC in experiment [8] is more than 200 µg/mL; in [9] it was 200 µg/mL (≈ 377 µM); in [10], 1.56 µg/mL (≈ 2.94 µM).
As to `Brc1ccc(-c2nc3sc(-c4ccc(I)cc4)nn3c2/C=N/C2CC2)cc1`, the MIC was 50 µg/mL (≈ 91 µM) in experiment [2]; 50 µg/mL (≈ 91 µM) in experiment [3]; 200 µg/mL (≈ 364 µM) in [4]; 25 µg/mL (≈ 45.5 µM) in experiment [5]; more than 200 µg/mL in experiment [6]; 100 µg/mL (≈ 182 µM) in experiment [7]. Besides, the MIC in experiment [8] came out at 200 µg/mL (≈ 364 µM); in experiment [9] it was 200 µg/mL (≈ 364 µM); in [10], 100 µg/mL (≈ 182 µM).
As to `CC1=NN2C(=NC(C)C2C(=O)NNc2ccc(O)cc2)S1` (stereo not given), the GI50 in experiment [11] turned out to be 4.51 µM; in experiment [14] it was 4.5 µM; in experiment [15] it was 5.51 µM.
With `O=C(/C=C/c1c(-c2ccc(Br)cc2)nc2sc(-c3ccccc3)nn12)c1cccs1`, the minimum inhibitory concentration (MIC) in experiment [2] was more than 200 µg/mL; in experiment [3], more than 200 µg/mL; in experiment [4], more than 200 µg/mL; in experiment [5], 200 µg/mL (≈ 406 µM); in experiment [6], 6.25 µg/mL (≈ 12.7 µM); in experiment [7], more than 200 µg/mL. The MIC was more than 200 µg/mL in experiment [8], more than 200 µg/mL in experiment [9] and 6.25 µg/mL (≈ 12.7 µM) in experiment [10].
Take `Brc1ccc(-c2nc3sc(-c4ccc(I)cc4)nn3c2/C=N/C2CCCCC2)cc1`: the MIC in experiment [2] was 50 µg/mL (≈ 84.6 µM); in experiment [3], 50 µg/mL (≈ 84.6 µM); in experiment [4], 200 µg/mL (≈ 338 µM); in experiment [5] it was 25 µg/mL (≈ 42.3 µM); in experiment [6], more than 200 µg/mL; in experiment [7], 100 µg/mL (≈ 169 µM). Moreover, the MIC was 200 µg/mL (≈ 338 µM) in experiment [8], 200 µg/mL (≈ 338 µM) in experiment [9] and 100 µg/mL (≈ 169 µM) in experiment [10].
For the molecule `COc1ccc(-c2nn3cc(-c4ccc(Br)cc4)nc3s2)cc1OC`, the results for the MIC in experiment [16], in experiment [17] and in experiment [18] were 12.5 µg/mL (≈ 30 µM), 6.25 µg/mL (≈ 15 µM) and 6.25 µg/mL (≈ 15 µM), respectively.
In the case of `COc1ccc(-c2nn3c(/C=C/C(=O)c4cccs4)c(-c4ccc(Br)cc4)nc3s2)cc1`, the MIC was more than 200 µg/mL in [2]; more than 200 µg/mL in [3]; more than 200 µg/mL in experiment [4]; 100 µg/mL (≈ 191 µM) in experiment [5]; 200 µg/mL (≈ 383 µM) in experiment [6]; more than 200 µg/mL in experiment [7]. Also, the minimum inhibitory concentration (MIC) in experiment [8] is more than 200 µg/mL; in experiment [9], more than 200 µg/mL; in [10], 25 µg/mL (≈ 47.9 µM).
Take `Clc1ccccc1-c1nn2c(/C=N/C3CCCCC3)c(-c3ccc(Br)cc3)nc2s1`: the MIC in experiment [2] was 25 µg/mL (≈ 50 µM); in experiment [3], 50 µg/mL (≈ 100 µM); in experiment [4] it was 200 µg/mL (≈ 400 µM); in experiment [5], 12.5 µg/mL (≈ 25 µM); in [6], more than 200 µg/mL; in experiment [7], 100 µg/mL (≈ 200 µM). Also, the MIC in experiment [8] amounted to 200 µg/mL (≈ 400 µM); in experiment [9], 200 µg/mL (≈ 400 µM); in [10], 100 µg/mL (≈ 200 µM).

The MIC is the smallest concentration in the dilution series that meets the test's criterion for growth inhibition. Read a high MIC as a less susceptible organism. Broadly, the GI50 is the concentration at which growth is held to half of that of the control. Read a high GI50 as lower sensitivity of the cells.
